Test results taken from the array DNA melting data of Ke et al. (doi:10.1101/2024.01.08.574731).

Tests used:
[1] = folding enthalpy; higher = less favourable; fluorescence melt of hairpins on a sequencing array, two-state fit; conditions: sodium 0.088 M
Summary of the method: (§1)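 On a sequenced MiSeq flow cell, library hairpins with annealed Cy3 and quencher oligos were imaged for Cy3 fluorescence in 2.5 °C steps up to 60 °C, in 50 mM Na-HEPES pH 8.0, 25 mM NaCl. Normalisation used pre-quench Cy3 and control constructs. Bootstrapped two-state fits gave melting temperature and folding enthalpy, combined by inverse variance across four replicates and with fitted temperatures raised by 9.35 °C to match UV melts.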

[2] = melting temperature; fluorescence melt of hairpins on a sequencing array, two-state fit, raised by 9.35 °C to match UV melts; conditions: sodium 0.088 M
Summary of the method: as §1

| Sequence | folding enthalpy [1] | Tm [2] |
| --- | --- | --- |
| GGCACCACGAAAGTGGCC (((..(((....)))))) | -11.6 kcal/mol | 38.1 °C |
| GGCACCCCGAAAGGGGCC (((..(((....)))))) | -12.9 kcal/mol | 53.1 °C |
| GGCACCCGAAAGGGGCC (((.(((....)))))) | -20.9 kcal/mol | 67.1 °C |
| GGCACCGAAAGGTACGCC ((((((....)))..))) | -27.3 kcal/mol | 51.4 °C |
| GGCACCGAAAGGTATGCC ((((((....)))..))) | -25.1 kcal/mol | 51.6 °C |
| GGCACCGAAAGGTCAGCC ((((((....)))..))) | -24.2 kcal/mol | 49.2 °C |
| GGCACCGGAAACGACGCC (((..((....))..))) | -29.9 kcal/mol | 42 °C |
| GGCACGGGAAACCGTACC ((.((((....)))).)) | -34.4 kcal/mol | 48.4 °C |
| GGCACTCGAAAGAGAGCC (((.(((....))).))) | -46.2 kcal/mol | 59 °C |
| GGCACTGGAAACAATGCC ((((.((....)).)))) | -29.6 kcal/mol | 42.7 °C |
| GGCACTGGAAACAGTACC ((.((((....)))).)) | -33 kcal/mol | 43 °C |
| GGCAGAACGAAAGTTGCC (((..(((....)))))) | -27.2 kcal/mol | 50.9 °C |
| GGCAGAGGAAACCCTGCC (((((.(....).))))) | -37.8 kcal/mol | 53.3 °C |
| GGCAGAGGAAACTCTACC ((.((((....)))).)) | -23.8 kcal/mol | 38.3 °C |
| GGCAGCCGAAAGGCCGCC (((.(((....))).))) | -22.3 kcal/mol | 66.9 °C |
| GGCAGCGAAAGCTACGCC ((((((....)))..))) | -20.5 kcal/mol | 53.5 °C |
| GGCAGCGAAAGCTGCGCC ((((((....)))..))) | -6.68 kcal/mol | 65.7 °C |
| GGCAGCGAAAGCTTGCC ((((((....))).))) | -27.1 kcal/mol | 63.1 °C |
| GGCAGCGAAAGCTTGGCC ((((((....)))..))) | -23.7 kcal/mol | 52.7 °C |
| GGCAGCGGAAACGTTGCC ((((.((....)).)))) | -40.4 kcal/mol | 61.2 °C |
| GGCAGGACGAAAGTCGCC (((..(((....)))))) | -38.2 kcal/mol | 55.4 °C |
| GGCAGGGGAAACCTTGCC ((((.((....)).)))) | -49.2 kcal/mol | 55.3 °C |
| GGCAGTCGAAAGACAGCC (((.(((....))).))) | -38.9 kcal/mol | 61.8 °C |

| Sequence | folding enthalpy [1] | Tm [2] |
| --- | --- | --- |
| GGCAGTGCGAAAGCAGCC (((..(((....)))))) | -19.7 kcal/mol | 53 °C |
| GGCAGTGGAAACACCACC ((..(((....)))..)) | -13.2 kcal/mol | 29.5 °C |
| GGCAGTGGAAACACTGTC (.(((((....))))).) | -30.2 kcal/mol | 54.1 °C |
| GGCAGTGGAAACGCTGCC (((((.(....).))))) | -42.3 kcal/mol | 62.7 °C |
| GGCAGTGGAAACGCTGTC (.(((.(....).))).) | -23.4 kcal/mol | 44.5 °C |
| GGCATACGAAAGTAGCC (((.(((....)))))) | -24.4 kcal/mol | 52.7 °C |
| GGCATAGAAATATGCC ((((((....)))))) | -42.2 kcal/mol | 55.4 °C |
| GGCATAGGAAACTATACC ((.((((....)))).)) | -18.6 kcal/mol | 31.2 °C |
| GGCATCCGAAAGGACGCC (((.(((....))).))) | -48.8 kcal/mol | 57.2 °C |
| GGCATCCGAAAGGAGGCC (((.(((....))).))) | -38.2 kcal/mol | 69.3 °C |
| GGCATCGAAAGATAGCC ((((((....))).))) | -25.6 kcal/mol | 51.9 °C |
| GGCATCGAAAGATCTGCC ((((((....)))..))) | -24.9 kcal/mol | 39.6 °C |
| GGCATCGAAAGATGGGCC ((((((....)))..))) | -19.2 kcal/mol | 46.8 °C |
| GGCATCGAAAGATTGCC ((((((....))).))) | -31.1 kcal/mol | 52.7 °C |
| GGCATCGAAAGATTTGCC ((((((....)))..))) | -29.2 kcal/mol | 40.7 °C |
| GGCATGAAAATGCC (((((....))))) | -26 kcal/mol | 62.8 °C |
| GGCATGACGAAAGTCGCC (((..(((....)))))) | -28.3 kcal/mol | 52.6 °C |
| GGCATGCGAAAGCAGCC (((.(((....)))))) | -21.6 kcal/mol | 64.3 °C |
| GGCATGGGAAACCACGCC (((.(((....))).))) | -35.2 kcal/mol | 49.4 °C |
| GGCCAACCGAAAGGTGCC (((..(((....)))))) | -23.8 kcal/mol | 50.4 °C |
| GGCCAACGAAAGTTCGCC (((.(((....))).))) | -40.2 kcal/mol | 47 °C |
| GGCCAACGAAAGTTTGCC (((.(((....))).))) | -45.6 kcal/mol | 50.7 °C |
| GGCCAAGGAAACCTAGCC (((.(.(....).).))) | -27.2 kcal/mol | 31.3 °C |

| Sequence | folding enthalpy [1] | Tm [2] |
| --- | --- | --- |
| GGCCAAGGAAACTCAGCC (((..((....))..))) | -11.7 kcal/mol | 30.2 °C |
| GGCCAAGGAAACTTAGCC (((.(((....))).))) | -24.7 kcal/mol | 36.3 °C |
| GGCCACGGAAACGTGACC ((.((((....)))).)) | -37.9 kcal/mol | 54.1 °C |
| GGCCAGACGAAAGTCGCC (((..(((....)))))) | -13.3 kcal/mol | 54.1 °C |
| GGCCAGGGAAACCCGACC ((.(.((....)).).)) | -11.9 kcal/mol | 32.5 °C |
| GGCCATCGAAAGATAGCC (((.(((....))).))) | -29.4 kcal/mol | 48.3 °C |
| GGCCATTCGAAAGAAGCC (((..(((....)))))) | -19.9 kcal/mol | 33.1 °C |
| GGCCCAGGAAACTGGGTC (.(((((....))))).) | -34.5 kcal/mol | 59.8 °C |
| GGCCCATCGAAAGATGCC (((..(((....)))))) | -12.4 kcal/mol | 34.6 °C |
| GGCCCCACGAAAGTGGCC (((..(((....)))))) | -11.8 kcal/mol | 44.7 °C |
| GGCCCCGGAAACGGGACC ((.((((....)))).)) | -25.8 kcal/mol | 59 °C |
| GGCCCGCGAAAGCGCGCC (((.(((....))).))) | -26.5 kcal/mol | 64.4 °C |
| GGCCCGCGAAAGCGTGCC (((.(((....))).))) | -26.5 kcal/mol | 67.3 °C |
| GGCCCTCGAAAGAGTGCC (((.(((....))).))) | -44.1 kcal/mol | 53.3 °C |
| GGCCCTGGAAACAAGGCC ((((.((....)).)))) | -36.7 kcal/mol | 48.3 °C |
| GGCCCTTCGAAAGAAGCC (((..(((....)))))) | -12.6 kcal/mol | 27.3 °C |
| GGCCGCACGAAAGTGGCC (((..(((....)))))) | -26.5 kcal/mol | 58.9 °C |
| GGCCGCGAAAGCGATGCC ((((((....)))..))) | -25.2 kcal/mol | 59.3 °C |
| GGCCGCGAAAGCGTGGCC ((((((....)))..))) | -22.8 kcal/mol | 69.2 °C |
| GGCCGCGGAAACACGGCC (((((.(....).))))) | -45.4 kcal/mol | 66.1 °C |
| GGCCGGGGAAACCCGACC ((.((((....)))).)) | -34.5 kcal/mol | 57.2 °C |
| GGCCGTGCGAAAGCAGCC (((..(((....)))))) | -16.3 kcal/mol | 46.6 °C |
| GGCCGTGGAAACACGACC ((.((((....)))).)) | -36.2 kcal/mol | 55 °C |

| Sequence | folding enthalpy [1] | Tm [2] |
| --- | --- | --- |
| GGCCGTGGAAACACGGTC (.(((((....))))).) | -24.3 kcal/mol | 65.3 °C |
| GGCCTACCGAAAGGTGCC (((..(((....)))))) | -20.7 kcal/mol | 46.7 °C |
| GGCCTAGGAAACTGGGTC (.((.((....)).)).) | -28.5 kcal/mol | 40.9 °C |
| GGCCTATCGAAAGATGCC (((..(((....)))))) | -22.8 kcal/mol | 36.1 °C |
| GGCCTCGGAAACGAAGCC (((.(((....))).))) | -30.8 kcal/mol | 47.8 °C |
| GGCCTGCCGAAAGGCGCC (((..(((....)))))) | -13.7 kcal/mol | 49.4 °C |
| GGCCTGCGAAAGCATGCC (((.(((....))).))) | -28.2 kcal/mol | 58.4 °C |
| GGCCTGGGAAACTGGGCC ((((..(....)..)))) | -38 kcal/mol | 54.7 °C |
| GGCCTTCCGAAAGGAGCC (((..(((....)))))) | -19.1 kcal/mol | 38.9 °C |
| GGCCTTTCGAAAGAAGCC (((..(((....)))))) | -29.9 kcal/mol | 37.2 °C |
| GGCGAACCGAAAGGTGCC (((..(((....)))))) | -28.3 kcal/mol | 53.7 °C |
| GGCGAACGAAAGTTGGCC (((.(((....))).))) | -42.5 kcal/mol | 59 °C |
| GGCGAAGCGAAAGCTGCC (((..(((....)))))) | -17.7 kcal/mol | 52.8 °C |
| GGCGAAGGAAACTTCGTC (.(((((....))))).) | -35.7 kcal/mol | 53.1 °C |
| GGCGACCGAAAGGTGCC (((.(((....)))))) | -20.9 kcal/mol | 63.5 °C |
| GGCGACCGAAAGGTGGCC (((.(((....))).))) | -29.2 kcal/mol | 67.9 °C |
| GGCGACGAAAGTCTCGCC ((((((....)))..))) | -25.7 kcal/mol | 55.2 °C |
| GGCGACGGAAACACCGCC ((((..(....)..)))) | -29.3 kcal/mol | 44.5 °C |
| GGCGAGACGAAAGTCGCC (((..(((....)))))) | -13.8 kcal/mol | 59.4 °C |
| GGCGAGGGAAACCTTGCC (((.(((....))).))) | -44.4 kcal/mol | 58 °C |
| GGCGCAGGAAACTACGCC ((((.((....)).)))) | -39 kcal/mol | 53.5 °C |
| GGCGCCGAAAGGCACGCC ((((((....)))..))) | -15.7 kcal/mol | 63.4 °C |
